Results: ChEMBL document CHEMBL2046352, “Discovery of novel 5-(ethyl or hydroxymethyl) analogs of 2'-'up' fluoro (or hydroxyl) pyrimidine nucleosides as a new class of Mycobacterium tuberculosis, Mycobacterium bovis and Mycobacterium avium inhibitors” (Bioorg Med Chem, 2012)
Calls of active or inactive are those of the source. The calls are words filed in the database; no cut-off is given here.

Key:
[1] = Toxicity against human HuH7 cells after 2 days by [3H]thymidine incorporation assay; type: cell-based, Huh-7
Method in brief: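 Huh-7 cells plated at 1 x 10^4/well and exposed in triplicate to 200, 100, 50, 10 and 1 ug/mL with a DMSO control for two days at 37 °C. Pulsed with 0.5 uCi/well [3H]-thymidine for 12–18 h, harvested onto filters, incorporation counted by liquid scintillation.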

Mycobacterium avium [2] = assay: Antimycobacterial activity against Mycobacterium avium ATCC 25291 assessed as inhibition of microbial growth at 0.5 to 100 ug/ml incubated for 6 days by MABA method; type: functional, Mycobacterium avium subsp. avium ATCC 25291
Method in brief: (§1)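 Microplate alamar blue assay in 7H9GC medium. Compounds dissolved in DMSO at 10 mg/mL (stock), diluted to 100, 50, 25, 10, 5, 1 and 0.5 ug/mL, each in triplicate. Frozen inoculum added at final 2.5 x 10^5 CFU/mL. Bacteria-alone and medium-alone control wells. Read by colour change and fluorescence. % inhibition = (test − M bkg)/(B − M bkg) x 100, mean of two experiments. MIC50 = lowest concentration giving ≥50% inhibition.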

[3] = Toxicity against human HuH7 cells after 2 days by XTT assay; type: cell-based, Huh-7
Method in brief: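 Huh-7 hepatoma cells seeded at 2 x 10^4/well, allowed to attach 6–8 h, then exposed to 200, 100, 50, 10 and 1 ug/mL with a DMSO control for two days at 37 °C. Viability by XTT, 4 h at 37 °C, absorbance 450–500 nm.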

[4] = system: Mycobacterium tuberculosis; assay: Antimycobacterial activity against Mycobacterium tuberculosis H37Ra assessed as inhibition of microbial growth at 0.5 to 100 ug/ml incubated for 6 days by MABA method; type: functional; method in brief: as §1
[5] = system: Mycobacterium tuberculosis; assay: Antimycobacterial activity against Mycobacterium tuberculosis H37Ra assessed as inhibition of microbial growth at 15 to 20 ug/ml incubated for 6 days by MABA method; type: functional
[6] = system: Mycobacterium tuberculosis; assay: Antimycobacterial activity against Mycobacterium tuberculosis H37Ra assessed as inhibition of microbial growth at 5 ug/ml incubated for 6 days by MABA method; type: functional; conditions: 144 h, read-out: GI; method in brief: as §1
[7] = system: Mycobacterium tuberculosis; assay: Antimycobacterial activity against Mycobacterium tuberculosis H37Ra assessed as inhibition of microbial growth incubated for 6 days by MABA method; type: functional; conditions: 144 h; method in brief: as §1
[8] = system: Mycobacterium tuberculosis; assay: Antimycobacterial activity against Mycobacterium tuberculosis H37Ra assessed as inhibition of microbial growth at 10 ug/ml incubated for 6 days by MABA method; type: functional; conditions: 144 h, read-out: GI; method in brief: as §1
[9] = system: Mycobacterium tuberculosis; assay: Antimycobacterial activity against Mycobacterium tuberculosis H37Ra assessed as inhibition of microbial growth at 100 ug/ml incubated for 6 days by MABA method; type: functional; conditions: 144 h, read-out: GI; method in brief: as §1
[10] = system: Mycobacterium tuberculosis; assay: Antimycobacterial activity against Mycobacterium tuberculosis H37Ra assessed as inhibition of microbial growth at 50 ug/ml incubated for 6 days by MABA method; type: functional; conditions: 144 h, read-out: GI; method in brief: as §1
Mycobacterium avium [11] = assay: Antimycobacterial activity against Mycobacterium avium ATCC 25291 assessed as inhibition of microbial growth at 100 ug/ml incubated for 6 days by MABA method; type: functional, Mycobacterium avium subsp. avium ATCC 25291; conditions: ATCC 25291, 144 h, read-out: GI; method in brief: as §1
[12] = system: Mycobacterium tuberculosis; assay: Antimycobacterial activity against Mycobacterium tuberculosis H37Rv assessed as inhibition of microbial growth at 1 ug/ml by radiometric-BACTEC assay; type: functional; conditions: read-out: GI
[13] = system: Mycobacterium tuberculosis; assay: Antimycobacterial activity against Mycobacterium tuberculosis H37Ra assessed as inhibition of microbial growth at 0.1 ug/ml incubated for 6 days by MABA method; type: functional; conditions: 144 h, read-out: GI
Mycobacterium avium [14] = assay: Antimycobacterial activity against Mycobacterium avium ATCC 25291 assessed as inhibition of microbial growth at 50 ug/ml incubated for 6 days by MABA method; type: functional, Mycobacterium avium subsp. avium ATCC 25291; conditions: ATCC 25291, 144 h, read-out: GI; method in brief: as §1
Mycobacterium avium [15] = assay: Antimycobacterial activity against Mycobacterium avium ATCC 25291 assessed as inhibition of microbial growth at 2 ug/ml incubated for 6 days by MABA method; type: functional, Mycobacterium avium subsp. avium ATCC 25291; conditions: ATCC 25291, 144 h, read-out: GI
[16] = system: Mycobacterium tuberculosis; assay: Antimycobacterial activity against Mycobacterium tuberculosis H37Rv assessed as inhibition of microbial growth at 2 ug/ml by radiometric-BACTEC assay; type: functional, organism-based
[17] = system: Mycobacterium tuberculosis; assay: Antimycobacterial activity against Mycobacterium tuberculosis H37Ra assessed as inhibition of microbial growth at 0.5 ug/ml incubated for 6 days by MABA method; type: functional; conditions: 144 h, read-out: GI; method in brief: as §1
Mycobacterium avium [18] = assay: Antimycobacterial activity against Mycobacterium avium ATCC 25291 assessed as inhibition of microbial growth at 10 ug/ml incubated for 6 days by MABA method; type: functional, Mycobacterium avium subsp. avium ATCC 25291; conditions: ATCC 25291, 144 h, read-out: GI; method in brief: as §1
[19] = system: Mycobacterium tuberculosis; assay: Potency index, ratio of MIC50 for cycloserine to MIC50 for compound against Mycobacterium tuberculosis H37Ra incubated for 6 days by MABA method; type: functional
Mycobacterium avium [20] = assay: Antimycobacterial activity against Mycobacterium avium ATCC 25291 assessed as inhibition of microbial growth incubated for 6 days by MABA method; type: functional, Mycobacterium avium subsp. avium ATCC 25291; conditions: ATCC 25291, 144 h; method in brief: as §1
[21] = system: Mycobacterium tuberculosis; assay: Antimycobacterial activity against Mycobacterium tuberculosis H37Rv assessed as inhibition of microbial growth by radiometric-BACTEC assay; type: functional

Structure (SMILES) | CC50 at 48 h [1] [µg/mL] | growth inhibition (GI) (Mycobacterium avium [2]) [%] | CC50 at 48 h [3] [µg/mL] | MIC50 [7] [µg/mL] | inhibition of growth at 100 µg/mL [9] [%] | inhibition of growth at 50 µg/mL [10] [%] | inhibition of growth at 100 µg/mL (Mycobacterium avium [11]) [%] | other results
CCc1cn([C@@H]2O[C@H](CO)[C@@H](N=[N+]=[N-])[C@@H]2F)c(=O)[nH]c1=O | > 100 | 0 | > 100 |  |  |  |  | growth inhibition (GI) [4]: 0%
N[C@@H]1CONC1=O [CYCLOSERINE] |  |  |  | 5 | 100 | 100 |  | growth inhibition (GI) [5]: 80%; inhibition of growth at 5 µg/mL [6]: 50%; inhibition of growth at 10 µg/mL [8]: 60%
COCc1cn([C@@H]2O[C@H](CO)[C@@H](O)[C@@H]2O)c(=O)nc1N | > 100 |  | > 100 |  | 80 | 60 | 20 | inhibition of growth at 10 µg/mL [8]: 50%
CCc1cn([C@H]2O[C@@H](CO)[C@H](O)[C@H]2F)c(=O)[nH]c1=O (single isomer, unassigned) | > 100 | 0 | > 100 |  |  |  |  | growth inhibition (GI) [4]: 0%
NNC(=O)c1ccncc1 [ISONIAZID] |  |  |  |  |  |  |  | inhibition of growth at 1 µg/mL [12]: 100%; inhibition of growth at 0.1 µg/mL [13]: 10%
CCc1cn([C@@H]2O[C@H](CO)[C@@H](O)[C@@H]2F)c(=O)[nH]c1=S | > 100 |  | > 100 | 50 | 60 | 50 | 35 | inhibition of growth at 50 µg/mL (Mycobacterium avium [14]): 25%
CC[C@H]1OC(=O)[C@H](C)[C@@H](O[C@H]2C[C@@](C)(OC)[C@@H](O)[C@H](C)O2)[C@H](C)[C@@H](O[C@@H]2O[C@H](C)C[C@H](N(C)C)[C@H]2O)[C@](C)(OC)C[C@@H](C)C(=O)[C@H](C)[C@@H](O)[C@]1(C)O [CLARITHROMYCIN] |  |  |  |  |  |  |  | inhibition of growth at 2 µg/mL (Mycobacterium avium [15]): 100%
O=c1[nH]c(=O)n([C@@H]2O[C@H](CO)[C@@H](O)[C@@H]2O)cc1CO | > 100 | 0 | > 100 |  |  |  |  | growth inhibition (GI) [4]: 0%
CO[C@H]1/C=C/O[C@@]2(C)Oc3c(C)c(O)c4c(O)c(c(/C=N/N5CCN(C)CC5)c(O)c4c3C2=O)NC(=O)/C(C)=C\C=C\[C@H](C)[C@H](O)[C@@H](C)[C@@H](O)[C@@H](C)[C@H](OC(C)=O)[C@@H]1C [RIFAMPIN] |  |  |  |  |  |  |  | growth inhibition (GI) [16]: inactive; inhibition of growth at 0.5 µg/mL [17]: 100%; inhibition of growth at 2 µg/mL (Mycobacterium avium [15]): 90%
CCc1cn([C@@H]2O[C@H](COC(C)=O)[C@@H](OC(C)=O)[C@@H]2F)c(=O)[nH]c1=O | > 100 |  | > 100 |  | 68 | 55 | 35 | 
CCc1cn2c(nc1=O)O[C@@H]1[C@H](F)[C@H]2O[C@@H]1CO | > 100 |  | > 100 |  | 25 | 25 | 50 | inhibition of growth at 50 µg/mL (Mycobacterium avium [14]): 25%
CCc1cn([C@@H]2O[C@H](CO)[C@@H](O)[C@@H]2F)c(=O)nc1N | > 100 | 0 | > 100 | 100 | 50 |  |  | 
CCc1cn([C@@H]2O[C@H](CO)[C@@H](Br)[C@@H]2F)c(=O)[nH]c1=O | > 100 | 0 | > 100 | 5 | 78 | 65 |  | inhibition of growth at 5 µg/mL [6]: 50%; inhibition of growth at 10 µg/mL [8]: 56%
O=c1[nH]c(=S)c(CO)cn1[C@@H]1O[C@H](CO)[C@@H](O)[C@@H]1O | > 100 |  | > 100 | 0.5 | 100 | 100 | 73 | inhibition of growth at 10 µg/mL (Mycobacterium avium [18]): 50%; Ratio [19]: 10; inhibition of growth at 50 µg/mL (Mycobacterium avium [14]): 58%; inhibition of growth at 5 µg/mL [6]: 70%; inhibition of growth at 0.5 µg/mL [17]: 50%; inhibition of growth at 10 µg/mL [8]: 90%; MIC50 (Mycobacterium avium [20]): 10 µg/mL; MIC50 [21]: 1 µg/mL
CCc1cn([C@@H]2O[C@H](CO)C[C@@H]2F)c(=O)[nH]c1=O | > 100 |  | > 100 |  | 25 |  | 25 | 
